Yeast lifespan up: extends the lifespan of yeast; S. cerevisiae growth with nicotinamide, OD615; deaD strain in restrictive glucose medium; inhibition of the nicotinamide effect, % at 10 µM; actives 0.68% (n = 130,000); AID 775;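 active means inhibition above a set limit, placed 3 SD over the median of all compounds, cut at about 26% in these data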
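System: Modified budding yeast, DeaD strain | Buffer or medium: Restrictive glucose medium | Also added: 1.5 mM nicotinamide | Doses: 10 µM single point, 0.25% DMSO | Schedule: 48 h compound exposure at 30 °C, humidified | Detection: Absorbance at 615 nm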
RAM network inh: inhibitors of the yeast RAM network. S. cerevisiae dse1pr::URA3 reporter, 5-FOA growth OD615, 2 d; analog-sensitive cbk1-as2 kinase mutant strain. actives 1.8% (n = 190,000). inhibition, % at 50 µM;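 active means inhibition above a set limit, 3 SD over mean compound inhibition, cut at about 8.4% in these data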;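 further: inhibition rescues growth on 5-FOA so higher OD means more RAM inhibition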
Ins promoter up: MIN6 insulin promoter up-regulation; actives 0.3% (n = 190,000); MIN6 insulin promoter-GFP reporter, high-content imaging; active compounds read high; AID 1625; z-score at 5 µM;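 active means z-score above 3 at 5 µM with at least 500 cells counted in the well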
Insulin prom inh: TRM-6 insulin promoter activity inhibition; TRM-6 cells, insulin promoter-eGFP reporter, imaging; reporter expression induced with tamoxifen; actives 0.9% (n = 130,000); AID 1273; inhibition, % at 2 µM;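 active means inhibition above the mean plus 3 SD, with well images judged a real hit on visual review, cut at about 60% in these data, passing the limit was not always enough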
BB579 growth dn: reduces growth of yeast BB579 in restrictive medium; S. cerevisiae BB579 growth, OD615, 48 h; inhibition, % at 10 µM; actives 0.51% (n = 140,000);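 active means inhibition above a set limit, 3 SD over the mean compound inhibition, cut at about 44% in these data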
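Material: Saccharomyces cerevisiae DeaD strain BB579, replicative lifespan model yeast; buffer or medium: CSMM-D restrictive synthetic medium containing dextrose (glucose); compound: 10 µM single dose, DMSO 0.25%; timing: 48 h compound exposure at 30 °C after 4 h preincubation; signal: turbidity as optical density at 615 nm; benchmarks: positive control amphotericin B 10 µg/mL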
Hits are given with their value; . = inactive; ? = inconclusive; / = no result given; ! = a repeat was not active. Sampled rows, rich in hits. Any-hit rate of the full collection: about 3.1%.

SMILES | Yeast lifespan up | RAM network inh | Ins promoter up | Insulin prom inh | BB579 growth dn
COc1ccc2cc(C(=O)O)ccc2c1 | . | . | . | . | 83.8
COc1ccc(-c2nc3ccccc3c(=O)n2N)cc1 | . | . | . | . | .
CCOC(=O)c1c(NC(=O)c2cccnc2)sc(C)c1C | . | . | . | . | .
O=S(=O)(Nc1nc2ccccc2[nH]1)c1ccccc1 | . | . | . | / | .
Cc1cccc(Cn2ncc(Cl)c(Cl)c2=O)c1 | . | . | . | / | 49
COC(=O)C1=C(O)C(C(=O)OC)C(c2ccc(C)cc2)C(C#N)(C#N)C1c1ccc(C)cc1 (configuration not stated) | / | 8.5 | / | . | .
COc1ccc(NC(=O)Nc2cccs2)cc1Cl | / | . | / | / | /
COc1ccccc1CNC(=O)CSc1nnc2c(Cl)cc(C(F)(F)F)cn12 | . | . | . | . | .
Cc1noc(NS(=O)(=O)c2ccc(N/C=C/C(=O)c3ccc(F)cc3)cc2)c1C | / | 10.8 | . | . | /
CC1CCCN(C(=O)N2c3ccccc3Sc3ccccc32)C1 (configuration not stated) | . | 10 | . | . | .
O=C1CC(c2ccccc2)CC(O)=C1C=NCCN1CCNCC1 (configuration not stated) | 35 | . | . | / | .
CCNC(=S)N1CCN(CCN=CC2=C(O)CC(c3cccs3)CC2=O)CC1 (configuration not stated) | . | . | . | . | .
Oc1ccc2ccccc2c1C=NC1CCCCC1 | / | . | . | / | /
COc1ccc(O[C@H]2C=C[C@@H](c3ccccc3)O[C@@H]2COC(=O)CC/C(C)=N/O[C@@H](C)CN2CCCCc3nc(C)c(C)cc32)cc1 | . | . | . | . | .
CCCNC(=O)N1CCCC(C(N)=O)C1 (configuration not stated) | / | . | . | . | /
CCn1c(-c2cccs2)nc2ccccc21 | / | . | / | ? | .
CC(=O)NC1C(=O)N=C(SCC(=O)NC2CCCCC2)NC1=O (configuration not stated) | . | . | . | . | 48.5
CCN(CC)c1ccc(/C=N/Nc2nc(C)cc(=O)[nH]2)c(O)c1 | . | . | ? | 85 | .
Cc1ccc(S(=O)(=O)CC(=O)Nc2ccc(S(=O)(=O)Nc3onc(C)c3C)cc2)cc1 | . | . | . | . | .
Cc1ccc(OCCOCCN2CCN(C)CC2)c([N+](=O)[O-])c1 | / | . | / | / | /
Cc1nc(-c2ccc([N+](=O)[O-])cc2)sc1C(=O)O | / | . | . | / | /
C=CCNc1oc(-c2cccs2)nc1S(=O)(=O)c1ccccc1 | / | . | . | / | /
CC1=C(C(=O)Nc2ccccc2C)C(c2ccc(C)o2)n2c(s/c(=C/c3ccccc3)c2=O)=N1 (configuration not stated) | . | . | . | 77.4 | .
CNC(=O)c1ccsc1NC(=O)c1ccc2c(c1)CCCC2 | . | . | . | 76 | .
CCSc1nc2ccccc2[nH]1 | . | . | . | 100! | .
SMILES | Yeast lifespan up | RAM network inh | Ins promoter up | Insulin prom inh | BB579 growth dn
Cc1ccc(Oc2nc3ccccc3n3c(C)nnc23)c(C)c1 | 74 | . | . | / | .
CC(NC(=O)/C(=C/c1ccc(OC(F)F)cc1)c1ccccc1)c1ccccc1 (configuration not stated) | . | 9.6 | . | / | .
COc1ccc(CCNC(=O)c2cc(=O)[nH]c3ccc(Br)cc23)cc1OC | . | . | . | . | .
Cc1cccc(/C(N)=N/OC(=O)c2ccc(Cl)cc2Cl)c1 | . | . | . | . | .
NC(=O)c1ccsc1NC(=O)c1ccc2c(c1)CCCC2 | . | . | . | . | .
CCCCOC(=O)Sc1nc2ccccc2o1 | . | . | . | . | 100
CCOc1cc(/C=C(/C#N)c2nc3ccccc3[nH]2)ccc1OCc1ccc(C(=O)O)o1 | . | 9.1 | . | / | .
COc1ccc(NC(=O)Cn2c(=O)n(CC3CCCO3)c(=O)c3ccccc32)c(OC)c1 (configuration not stated) | / | . | . | / | /
O=C(Nc1cc(Sc2ccccn2)cc([N+](=O)[O-])c1)c1ccc(Cl)cc1 | . | . | / | . | .
C(=C\c1nc2ccccc2[nH]1)/c1ccccc1 | . | . | / | 93 | .
CCN(CC)S(=O)(=O)c1ccc(NS(=O)(=O)c2cccc(C)c2)cc1 | . | . | . | / | .
CC(=O)Nc1ccc(NC(=O)C(C)Oc2ccc(Cl)cc2Cl)cc1 (configuration not stated) | / | . | . | . | /
Cc1ccc2c(c1)C(=O)C(=O)N2CCCOc1ccccc1C | / | . | . | . | /

Assay outcomes: PubChem BioAssay, several laboratories
